Published values from different studies.
IDE: Insulin-degrading enzyme (IDE, Homo sapiens, UniProt P14735)
Tumor necrosis factor receptor superfamily member 9: Tumor necrosis factor receptor superfamily member 9 (Homo sapiens, UniProt Q07011)

Compound	target	test	setting	quantity	result
CN1CCN(c2ccc(Nc3ncc4cc(C#N)c(=O)n(C5CCCC5)c4n3)cc2)CC1	Serine/threonine-protein kinase 4 (STK4, Homo sapiens, UniProt Q13043)	enzyme activity, inhibitor	–	IC50	7070 nM
O=C(O)CN(CC(=O)N[C@H](CO)Cc1c[nH]cn1)Cc1ccccc1	IDE	enzyme activity, inhibitor, fluorescence	–	IC50	4100 nM
CCCC[C@@H]1NC(=O)[C@H](Cc2ccc(O)cc2)NC(=O)[C@@H]2CCCN2C(=O)[C@H](CC(=O)O)NC(=O)[C@H](C)NC(=O)[C@H](Cc2ccccc2)NC(=O)[C@@H]2CSCCC(=O)N3CN(CN(C3)C(=O)CCSC[C@@H](C(=O)N[C@@H](C)C(N)=O)NC1=O)C(=O)CCSC[C@H](NC(C)=O)C(=O)N[C@@H](CC(C)(C)C)C(=O)N1CCC[C@H]1C(=O)N[C@@H](CCC(=O)O)C(=O)N[C@H](CCCCNC(=O)CCc1cn(CCOCCOCCOCCOCCOCCC(=O)N[C@H]3CSCCC(=O)N4CN5CN(C4)C(=O)CCSC[C@H](NC(=O)[C@@H](CC(=O)O)NC(=O)[C@H](Cc4cccc6ccccc46)NC(=O)[C@@H]4CCCN4C3=O)C(=O)N[C@@H](CCSC)C(=O)N[C@@H](CCCCNC(=N)N)C(=O)N[C@@H](CC(=O)O)C(=O)N[C@@H](Cc3c[nH]c4ccccc34)C(=O)N[C@@H](CO)C(=O)N[C@@H]([C@@H](C)O)C(=O)N3CCC[C@H]3C(=O)N3C[C@H](O)C[C@H]3C(=O)N[C@@H](Cc3c[nH]c4ccccc34)C(=O)N[C@H](C(N)=O)CSCCC5=O)nn1)C(=O)N1CCC[C@H]1C(=O)N[C@@H](Cc1ccc(O)cc1)C(=O)N2	Tumor necrosis factor receptor superfamily member 9	binding, SPR	–	Kd	3.4 nM
CNC(=O)c1cc2c(Oc3ccc(NC(=O)C4(C(=O)Nc5ccc(F)cc5)CC4)cc3)ccnc2cc1OC	Hepatocyte growth factor receptor (MET, Homo sapiens, UniProt P08581)	enzyme activity, inhibitor, TR-FRET	–	IC50	16.1 nM
Cc1cnc(-c2ccc(-c3ccc(NC(=O)Nc4c(F)cc(F)cc4F)cc3F)c3c2C(=O)NC3)[nH]1	TRAF2 and NCK-interacting protein kinase (TNIK, Homo sapiens, UniProt Q9UKE5)	enzyme activity, inhibitor	–	IC50	4.1 nM
CC(C)C[C@H](NC(=O)[C@H](Cc1ccccc1)NC(=O)[C@H](Cc1ccc(O)cc1)NC(=O)CNC(=O)[C@H](CCCNC(=N)N)NC(=O)[C@H](CO)NC(=O)[C@H](CCC(N)=O)NC(=O)[C@H](CO)NC(=O)[C@H](C)NC(=O)[C@H](Cc1ccccc1)NC(=O)[C@@H]1CCCN1C(=O)[C@H](CO)NC(=O)[C@H](CCC(N)=O)NC(=O)[C@H](Cc1ccccc1)NC(=O)[C@H](CCC(=O)O)NC(=O)[C@H](CCC(=O)O)NC(=O)[C@H](CC(=O)O)NC(=O)[C@@H](NC(=O)[C@H](CCCNC(=N)N)NC(=O)[C@@H](N)Cc1ccccc1)C(C)C)C(=O)N[C@@H](Cc1ccccc1)C(=O)N[C@@H](CCCNC(=N)N)C(=O)N1CCC[C@H]1C(=O)N[C@@H](CCCNC(=N)N)C(=O)N[C@@H](CC(N)=O)C(N)=O	Neuromedin-U receptor 2 (NMUR2, Homo sapiens, UniProt Q9GZQ4)	inositol phosphate, agonist, TR-FRET	–	EC50	0.17 nM
CCCC[C@@H]1NC(=O)[C@H](Cc2ccc(O)cc2)NC(=O)[C@@H]2CCCN2C(=O)[C@H](CC(=O)O)NC(=O)[C@H](C)NC(=O)[C@H](Cc2ccccc2)NC(=O)[C@@H]2CSCCC(=O)N3CN(CN(C3)C(=O)CCSC[C@@H](C(=O)N[C@@H](C)C(N)=O)NC1=O)C(=O)CCSC[C@H](NC(C)=O)C(=O)N[C@@H](CC(C)(C)C)C(=O)N1CCC[C@H]1C(=O)N[C@@H](CCC(=O)O)C(=O)N[C@H](CCCCNC(=O)CCc1cn(CC(=O)N[C@H]3CSCCC(=O)N4CN5CN(C4)C(=O)CCSC[C@H](NC(=O)[C@@H](CC(=O)O)NC(=O)[C@H](Cc4cccc6ccccc46)NC(=O)[C@@H]4CCCN4C3=O)C(=O)N[C@@H](CCSC)C(=O)N[C@@H](CCCCNC(=N)N)C(=O)N[C@@H](CC(=O)O)C(=O)N[C@@H](Cc3c[nH]c4ccccc34)C(=O)N[C@@H](CO)C(=O)N[C@@H]([C@@H](C)O)C(=O)N3CCC[C@H]3C(=O)N3C[C@H](O)C[C@H]3C(=O)N[C@@H](Cc3c[nH]c4ccccc34)C(=O)N[C@H](C(N)=O)CSCCC5=O)nn1)C(=O)N1CCC[C@H]1C(=O)N[C@@H](Cc1ccc(O)cc1)C(=O)N2	Tumor necrosis factor receptor superfamily member 9	binding, SPR	–	Kd	9 nM
COC(=O)[C@H](Cc1c[nH]cn1)NC(=O)CN(CCCc1ccccc1)CC(=O)O	IDE	enzyme activity, inhibitor, fluorescence	–	IC50	1000 nM
Cc1cc2nc3c(=O)[nH]c(=O)nc-3n(C[C@H](O)[C@H](O)[C@H](O)COP(=O)(O)OP(=O)(O)OC[C@H]3O[C@@H](n4cnc5c(N)ncnc54)[C@H](O)[C@@H]3O)c2cc1C	Heterogeneous nuclear ribonucleoprotein H3 (Homo sapiens, UniProt P31942)	binding	lysate	Kd	19 nM
COC(=O)[C@H](Cc1c[nH]cn1)NC(=O)CN(CC(=O)NO)Cc1ccccc1	IDE	enzyme activity, inhibitor, fluorescence	–	IC50	3200 nM
Cc1ccc(C)c(OCCCC(C)(C)C(=O)O)c1	Peroxisome proliferator-activated receptor alpha (PPARA, Homo sapiens, UniProt Q07869)	reporter gene, agonist, luciferase	–	EC50	201000 nM
